The nature of series [1]: The reaction rate constant (K) by measuring competition with nitroblue tetrazolium of the superoxide radicals formed by xanthine oxidase/xanthine. In kind it is ADME.
Series [2] is filed under the species Mus musculus. The series is described as follows: The in vitro IC50 value was measured for inhibition of lipid autoxidation in mouse heart homogenate. The format is functional. A digest of the protocol:
(§1)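 Heart homogenate from untreated mice, diluted in potassium phosphate buffer. Test compound was added at several concentrations before 2 h incubation at 37 °C. The reaction was stopped on ice with HClO4, then heated with thiobarbituric acid at 100 °C for 15 min. TBARS were extracted into n-butanol and read by fluorescence (ex 515 nm, em 553 nm) against a malondialdehyde dimethylacetal standard. IC50 is 50% inhibition of TBARS formation.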

The species named for series [3] is Mus musculus. Kind of series: The ex vivo ID50 value was measured for inhibition of lipid autoxidation in mouse heart homogenate. The format is functional. The settings on record: read-out: ID50 (the source's name). Summed up: (§2)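 Groups of five CD1 mice were dosed subcutaneously, and hearts were excised 1 h later. Frozen hearts were homogenized, diluted in potassium phosphate buffer and incubated at 37 °C for 2 h. The reaction was stopped on ice with HClO4 and centrifuged. The supernatant was heated with thiobarbituric acid at 100 °C for 15 min. TBARS were extracted into n-butanol and read by fluorescence (ex 515 nm, em 553 nm) against a malondialdehyde dimethylacetal standard. ID50 was taken from semilog plots of log dose versus percent of vehicle control, using at least four doses.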

The species entered for a further series is Rattus norvegicus. The series is described as follows: The IC50 value was measured for inhibition of lipid autoxidation in rat brain homogenate. The format is functional. A digest of the protocol: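 Rat brain homogenate left to autoxidize with test compound present. The read-out is formation of thiobarbituric acid-reactive substances (TBARS). IC50 is the concentration that inhibits TBARS formation by 50%. Values are single or duplicate determinations, or means ± SD.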

Series [4] in a line: (§3) The reaction rate constant(K) by measuring competition with nitroblue tetrazolium of the superoxide radicals formed by xanthine oxidase/xanthine. The format is functional.
Series [5] is filed under the species Mus musculus. Kind of series: The ex vivo ID50 value was measured for lipid inhibition of autoxidation in mouse heart homogenate. In kind it is functional. As to conditions: read-out: ID50 (the source's name). Summed up: as §2
The species entered for series [6] is Mus musculus. The series is described as follows: The in vitro IC50 value was measured for lipid inhibition of autoxidation in mouse heart homogenate. The format is functional. Summed up: as §1
Series [7] can be described thus: as §3. The format is ADME.
For series [8], the system named is Mus musculus. Kind of series: The ex vivo ID50 value was measured for inhibition of lipid autoxidation in mouse heart homogenate 1 hr after subcutaneous administration. The format is functional. As to conditions: sc, read-out: ID50 (the source's name). A digest of the protocol:
as §2

`Cc1c(C)c2c(c(C)c1O)CCC(C)(CCN(C)C)O2` (centres undefined): the K in series [1] turned out to be 27000 M⁻¹ s⁻¹. It took 19 µM to reach half-maximal inhibition in the series listed under Mus musculus [2] (IC50). For the same compound, the ED50 in the series listed under Mus musculus [3] is more than 150 µmol/kg.
`Cc1c(C)c2c(c(C)c1O)CC[C@](C)(CC[P+](C)(C)C)O2` showed an IC50 in the series filed under Rattus norvegicus (Rattus norvegicus, Brain) of 2 µM. In other words, the single-digit micromolar range.
Turning to `Cc1c(C)c2c(c(C)c1O)CCC(C)(C(=O)O)O2` (centres undefined) [TROLOX], in series [1], the K was determined as 20000 M⁻¹ s⁻¹. The compound also gave an IC50 in the series filed under Rattus norvegicus of 14 µM.
With `O=C1O[C@H]([C@@H](O)CO)C(O)=C1O`, the K in series [4] stood at 350000 M⁻¹ s⁻¹.
On to `CSCCC1(C)CCc2c(C)c(O)c(C)c(C)c2O1` (centres undefined), for which the K in [1] turned out to be 800 M⁻¹ s⁻¹. Also, the ED50 in the series filed under Mus musculus [5] was more than 150 µmol/kg. Also, the IC50 came to 3 µM in the series filed under Rattus norvegicus (Rattus norvegicus, Brain) and 18 µM in the series listed under Mus musculus [6].
Consider `Cc1c(C)c2c(c(C)c1O)CCC(C)(CC(=O)[N-][N+](C)(C)C)O2` (centres undefined), for which, in series [7], the K came to 28000 M⁻¹ s⁻¹. The compound also had an IC50 in the series listed under Rattus norvegicus (Rattus norvegicus, Brain) of 6 µM.
With `Cc1c(C)c2c(c(C)c1O)CCC(C)(CC[S+](C)C)O2.Cc1ccc(S(=O)(=O)[O-])cc1` (centres undefined), the K in series [7] was determined as 21000 M⁻¹ s⁻¹. Besides, the IC50 in the series filed under Mus musculus [2] was 7 µM; in the series filed under Rattus norvegicus (Rattus norvegicus, Brain) it was 2 µM. For the same compound, the ED50 in the series filed under Mus musculus [5] came out at 6 µmol/kg.
As for `Cc1c(C)c2c(c(C)c1O)CC[C@@](C)(CC(=O)[N-][N+](C)(C)C)O2`, inhibition in the series listed under Rattus norvegicus (Rattus norvegicus, Brain) was half-maximal at 9 µM (IC50). This lies in the single-digit micromolar range.
`Cc1c(C)c2c(c(C)c1O)CC[C@](C)(CC[S+](C)C)O2` displayed an IC50 in the series filed under Rattus norvegicus (Rattus norvegicus, Brain) of 2 µM.
As for `CCCCCCCCCCCCCCCCCCOC1=C([O-])C(C(O)C[N+](C)(C)C)OC1=O` (centres undefined), the IC50 in the series listed under Rattus norvegicus (Rattus norvegicus, Brain) is more than 20 µM.
Regarding `Cc1c(C)c2c(c(C)c1O)CC[C@@](C)(CC(=O)O)O2`, the concentration for half-maximal inhibition (IC50) in the series listed under Rattus norvegicus (Rattus norvegicus, Brain) stood at 17 µM.
In the case of `Cc1c(C)c2c(c(C)c1O)CCC(C)(CC[N+](C)(C)C)O2.Cc1ccc(S(=O)(=O)[O-])cc1` (centres undefined), in [1], the K worked out at 24000 M⁻¹ s⁻¹. For the same compound, the IC50 in the series listed under Mus musculus [2] is 19 µM; in the series listed under Rattus norvegicus (Rattus norvegicus, Brain), 2.6 µM. For the same compound, the ED50 in the series on Mus musculus [8] was 11 µmol/kg.
In turn, `Cc1c(C)c2c(c(C)c1O)CC[C@](C)(CC[N+](C)(C)C)O2.Cc1ccc(S(=O)(=O)[O-])cc1` returned a K in [1] of 18000 M⁻¹ s⁻¹. Besides, in the series filed under Rattus norvegicus (Rattus norvegicus, Brain), the IC50 turned out to be 2.2 µM.
For the compound `Cc1c(C)c2c(c(C)c1O)CC[C@](C)(CC(=O)[N-][N+](C)(C)C)O2`, the IC50 in the series listed under Rattus norvegicus (Rattus norvegicus, Brain) was determined as 8 µM. This counts as single-digit micromolar.
As to `Cc1c(C)c2c(c(C)c1O)CC[C@@](C)(CC[N+](C)(C)C)O2.Cc1ccc(S(=O)(=O)[O-])cc1`, in [1], the K is 21000 M⁻¹ s⁻¹. In addition, the concentration for half-maximal inhibition (IC50) in the series listed under Rattus norvegicus (Rattus norvegicus, Brain) is 2.3 µM.
Take `Cc1c(C)c2c(c(C)c1O)CC[C@@](C)(CCN(C)C)O2`: the IC50 in the series listed under Rattus norvegicus (Rattus norvegicus, Brain) was 1 µM.
On to `Cc1c(C)c2c(c(C)c1O)CCC(C)(C(=O)[N-][N+](C)(C)C)O2` (centres undefined), for which the IC50 in the series listed under Rattus norvegicus (Rattus norvegicus, Brain) came to 14 µM.
As for `Cc1c(C)c2c(c(C)c1O)CC[C@](C)(CC(=O)O)O2`, the IC50 in the series listed under Rattus norvegicus (Rattus norvegicus, Brain) was 14 µM.
The compound `Cc1c(C)c2c(c(C)c1O)CC[C@@](C)(CCC[C@H](C)CCC[C@H](C)CCCC(C)C)O2` [alpha-TOCHOPHEROL] came in with an IC50 in the series filed under Rattus norvegicus (Rattus norvegicus, Brain) of 14 µM.
The compound `Cc1c(C)c2c(c(C)c1O)CC[C@](C)(CCN(C)C)O2` displayed an IC50 in the series listed under Rattus norvegicus (Rattus norvegicus, Brain) of 1 µM.
`C[N+](C)(C)CC(O)C1OC(=O)C(O)=C1[O-]` (centres undefined) showed a K in series [1] of 600000 M⁻¹ s⁻¹. Further, the IC50 in the series listed under Rattus norvegicus (Rattus norvegicus, Brain) was more than 200 µM.
In series [7], `CC[P+](CC)(CC)CCC1(C)CCc2c(C)c(O)c(C)c(C)c2O1.[Br-]` (centres undefined) yielded a K of 22000 M⁻¹ s⁻¹. The IC50 is 10 µM in the series filed under Mus musculus [2] and 2 µM in the series filed under Rattus norvegicus (Rattus norvegicus, Brain). The ED50 in the series filed under Mus musculus [5] was determined as 7 µmol/kg.
Take `Cc1c(C)c2c(c(C)c1O)CC[C@@](C)(CC[S+](C)C)O2`: the IC50 in the series listed under Rattus norvegicus (Rattus norvegicus, Brain) turned out to be 2 µM.
In the series filed under Rattus norvegicus (Rattus norvegicus, Brain), `Cc1c(C)c2c(c(C)c1O)CC[C@@](C)(CC[P+](C)(C)C)O2` came in with an IC50 of 2 µM.
For the compound `Cc1c(C)c2c(c(C)c1O)CCC(C)(CC[P+](C)(C)C)O2.[Br-]` (centres undefined), the K in series [7] is 24000 M⁻¹ s⁻¹. In addition, the IC50 in the series filed under Mus musculus [2] worked out at 10 µM; in the series filed under Rattus norvegicus (Rattus norvegicus, Brain), 2 µM. Also, the ED50 in the series listed under Mus musculus [5] amounted to 8 µmol/kg.
As for `CCCCCCCCCCCCCCCCCCOC1=C(O)[C@@H](C(O)CO)OC1=O` (some centres undefined), the K in [7] worked out at 21000 M⁻¹ s⁻¹. This compound also returned an IC50 in the series filed under Rattus norvegicus (Rattus norvegicus, Brain) of 6 µM.

What is called IC50 is the concentration needed to halve the response being measured. A high value points to weaker potency in that assay.

The values are drawn from ChEMBL document CHEMBL1128484, “Cardioselective ammonium, phosphonium, and sulfonium analogues of alpha-tocopherol and ascorbic acid that inhibit in vitro and ex vivo lipid peroxidation and scavenge superoxide radicals” (J Med Chem, 1995).
